{
  "source": "paper PMC6511231",
  "about": "(Cell reports, 2018)",
  "key": {"[1]": {"test_system": "HeLa control cells expressing GFP and not LIN28", "test": "let-7-sensitive dual luciferase reporter assay, GFP control cells", "assay_type": "cell-based, human", "conditions": "up to 100 μM", "summary_of_the_method": "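HeLa cells were retrovirally transduced with FLAG-GFP (or LIN28) cDNA, puromycin-selected and single-cell cloned. They were then lentivirally given an 8×let-7-site Renilla/HSV-TK firefly cassette and selected with G418 as polyclonal populations. Cells were exposed to up to 100 μM test compound, lysed, and read for dual luciferase with firefly as internal control. Values were normalised to blanks.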"}, "[2]": {"molecular_target": "CSD (residues 16–136) of LIN28 (Homo sapiens, UniProt Q9H9Z2)", "sequence (Q9H9Z2 16-136)": "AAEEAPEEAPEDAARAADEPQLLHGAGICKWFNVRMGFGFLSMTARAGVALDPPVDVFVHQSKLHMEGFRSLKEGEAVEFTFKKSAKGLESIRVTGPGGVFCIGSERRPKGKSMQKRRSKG", "test": "Saturation transfer difference spectroscopy, CSD", "assay_type": "binding", "conditions": "CSD alone", "summary_of_the_method": "(§1)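 Protein was dialysed overnight into 20 mM Bis-Tris pH 6.0, 100 mM NaCl, 10% v/v glycerol-d8, 5 mM DTT and D2O. Test compound was dissolved in DMSO-d6. Samples held 100 μM compound and 5 μM protein in dialysis buffer. STD spectra were collected at 700 MHz, irradiating the macromolecule only at −2 ppm, with a 2 s transfer delay.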"}, "[3]": {"test_system": "apoptosis", "test": "Annexin V flow cytometry", "assay_type": "cell-based", "conditions": "100 μM, 48 hr", "summary_of_the_method": "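Cells exposed to 100 μM test compound or vehicle for 48 hr, then harvested and stained with APC-conjugated annexin V following the kit protocol before flow cytometry.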"}, "[4]": {"molecular_target": "TUT4 (Mus musculus, UniProt B2RX14)", "test": "Uridylation assay without LIN28", "assay_type": "biochemical"}, "[5]": {"molecular_target": "LIN28ΔK102 (Homo sapiens, UniProt Q9H9Z2, K102A)", "sequence (Q9H9Z2 16-187 K102A)": "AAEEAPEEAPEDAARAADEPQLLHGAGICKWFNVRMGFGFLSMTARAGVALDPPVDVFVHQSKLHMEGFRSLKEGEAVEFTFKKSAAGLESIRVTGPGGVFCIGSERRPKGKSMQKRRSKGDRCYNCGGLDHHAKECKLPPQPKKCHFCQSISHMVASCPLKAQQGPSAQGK", "test": "Saturation transfer difference spectroscopy, K102A mutant", "assay_type": "binding", "conditions": "K102A mutation, compared with LIN28Δ", "summary_of_the_method": "as §1"}, "[6]": {"test_system": "HeLaLIN28A", "test": "let-7-sensitive dual luciferase reporter assay, HeLaLIN28A", "assay_type": "cell-based, human", "conditions": "LI71 50–100 μM, 48 hr", "summary_of_the_method": "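A HeLa clone stably expressing low-level FLAG-LIN28A plus the 8×let-7 Renilla/firefly dual-luciferase sensor was treated 48 hr with vehicle (DMSO) or test compound at the indicated concentrations. Dual luciferase activity was then assayed, with firefly as internal control. Runs used 3 or 5 biological replicates; Student's t test against vehicle.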"}, "[7]": {"molecular_target": "T1, mouse LIN28Δ, mouse TUT4 and pre-let-7g (Mus musculus, UniProt Q8K3Y3)", "T1 sequence (Q8K3Y3 16-184)": "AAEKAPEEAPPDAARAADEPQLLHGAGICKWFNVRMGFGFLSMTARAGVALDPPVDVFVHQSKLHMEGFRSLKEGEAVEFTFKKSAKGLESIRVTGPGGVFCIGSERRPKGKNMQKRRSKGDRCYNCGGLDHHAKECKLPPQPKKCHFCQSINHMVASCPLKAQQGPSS", "T1 sequence (B2RX14 230-1424 partner)": "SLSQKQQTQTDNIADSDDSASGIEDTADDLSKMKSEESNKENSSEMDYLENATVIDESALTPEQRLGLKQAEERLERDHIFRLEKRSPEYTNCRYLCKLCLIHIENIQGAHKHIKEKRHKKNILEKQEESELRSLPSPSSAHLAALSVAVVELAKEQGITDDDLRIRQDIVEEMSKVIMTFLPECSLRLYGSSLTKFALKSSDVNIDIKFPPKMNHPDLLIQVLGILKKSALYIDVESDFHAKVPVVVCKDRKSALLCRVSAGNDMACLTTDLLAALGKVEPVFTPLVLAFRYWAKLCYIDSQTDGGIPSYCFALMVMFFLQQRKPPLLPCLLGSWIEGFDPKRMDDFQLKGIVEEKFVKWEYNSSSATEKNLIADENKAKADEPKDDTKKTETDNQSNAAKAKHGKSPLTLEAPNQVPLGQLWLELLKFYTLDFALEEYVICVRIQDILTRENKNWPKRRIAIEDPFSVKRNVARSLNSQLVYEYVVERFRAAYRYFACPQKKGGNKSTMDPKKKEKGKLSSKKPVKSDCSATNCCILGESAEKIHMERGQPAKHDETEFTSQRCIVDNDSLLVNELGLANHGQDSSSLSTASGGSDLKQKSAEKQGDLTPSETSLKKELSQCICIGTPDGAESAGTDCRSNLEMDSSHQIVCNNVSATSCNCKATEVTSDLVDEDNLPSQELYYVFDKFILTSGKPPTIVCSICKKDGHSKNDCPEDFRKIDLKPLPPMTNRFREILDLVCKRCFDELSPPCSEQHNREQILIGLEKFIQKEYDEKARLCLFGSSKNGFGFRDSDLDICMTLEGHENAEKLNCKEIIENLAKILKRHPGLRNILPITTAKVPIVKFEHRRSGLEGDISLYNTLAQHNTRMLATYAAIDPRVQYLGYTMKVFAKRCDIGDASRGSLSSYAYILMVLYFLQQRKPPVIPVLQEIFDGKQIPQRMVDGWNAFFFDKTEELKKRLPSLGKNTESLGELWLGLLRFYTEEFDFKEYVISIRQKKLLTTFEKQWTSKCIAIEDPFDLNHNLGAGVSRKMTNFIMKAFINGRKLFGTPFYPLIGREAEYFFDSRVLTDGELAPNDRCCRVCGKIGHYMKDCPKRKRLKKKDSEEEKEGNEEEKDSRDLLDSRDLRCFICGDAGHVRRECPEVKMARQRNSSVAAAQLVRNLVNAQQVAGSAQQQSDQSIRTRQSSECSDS", "test": "LIN28-mediated let-7 oligouridylation assay", "assay_type": "biochemical", "conditions": "40 μM compound, 37°C, denaturing PAGE", "summary_of_the_method": "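Mouse LIN28A, mouse TUT4 (230–1424) and in vitro-transcribed, T4 PNK-radiolabelled pre-let-7g were incubated with test compound (40 μM screen; 80 μM follow-up) for 40 min at 37°C. Buffer: 20 mM Tris 7.5, 5% glycerol, 6 mM MgCl2, 6 mM DTT, 50 μM ZnCl2, 40 mM KCl, 200 μM UTP. Reactions were stopped with EDTA/SDS/proteinase K (50°C, 30 min) and run on denaturing PAGE. RNA and DMSO served as controls.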"}},
  "data": [
    {"compound": "CCOc1cccc2c1N[C@@H](c1ccc(C(=O)O)cc1)[C@H]1CC=C[C@@H]21", "note": "[LI71]", "values": [
      {"measurement": "Relative Renilla luciferase activity", "setting": "[1]", "value": "did not show an effect"},
      {"measurement": "Saturation transfer difference signals", "setting": "[2]", "value": "induces the LI71 saturation transfer difference signals"},
      {"measurement": "Apoptosis", "setting": "[3]", "value": "did not increase apoptosis"},
      {"measurement": "Catalytic activity of TUT4 when LIN28 is not present", "setting": "[4]", "value": "does not abolish catalytic activity of TUT4"},
      {"measurement": "Saturation transfer difference signal", "setting": "[5]", "value": "increases the saturation transfer difference signal"},
      {"measurement": "Relative Renilla luciferase activity", "setting": "[6]", "value": "significantly reduce the relative Renilla luciferase activity"},
      {"measurement": "Inhibition of LIN28-mediated oligouridylation", "setting": "[7]", "value": "completely inhibited"}
    ]}
  ]
}
